# Compound activity (PubChem)
# Shown is part of a subset that was picked to be rich in hits.
# T cell modulator = modulates CD8 T cell binding to vesicles | 2C CD8+ T cell-vesicle binding, flow cytometry; active compounds read low | response (vesicle binding), % at 7 µM | 330,000 compounds, 0.068% hits | AID 2052;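 active = response, share of CD8 T cells binding vesicles, and their 90th percentile fluorescence all below set limits, cut at about 80% in these data, passing the limit was not always enough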;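 note: values below 100% mean blocked vesicle binding to the CD8+ T cells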
#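 Test system: purified 2C TCR transgenic mouse naive CD8+ T cells. Probe or stimulus: QL9-peptide-loaded Drosophila micro-vesicles bearing Ld, ICAM-1 and B7-1. Incubation: binding step 1.5 h, 37 °C, antibody labelling 20 min, ice. Measured by: flow cytometry of vesicle-bound cells.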
# ALR H2O2 inh = blocks human ALR sulfhydryl oxidase activity; P55789; purified ALR, DTT oxidation, H2O2 HRP-luminol luminescence; inhibition, % (no concentration beside the values); 290,000 compounds, 3.8% hits; AID 485317;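 active = mean replicate inhibition above about 79%, with every replicate also reaching it, limit read from the data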
# Target sequence (P55789 whole entry, looked up): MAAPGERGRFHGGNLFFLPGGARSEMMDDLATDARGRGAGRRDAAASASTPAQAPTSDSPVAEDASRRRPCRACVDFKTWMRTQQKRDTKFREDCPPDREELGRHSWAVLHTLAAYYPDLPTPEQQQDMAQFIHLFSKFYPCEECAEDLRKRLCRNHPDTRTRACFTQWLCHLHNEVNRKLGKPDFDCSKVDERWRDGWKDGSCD
# N-glyco inh = blocks N-linked glycosylation in D54 reporter cells. D54 ERlucT glycosylation luciferase reporter, 24 h; percent of 100 nM tunicamycin response. reporter increase, % at 12.5 µM. 360,000 compounds, 0.23% hits. AID 588692;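 active = mean luciferase reporter signal, scaled so untreated is 0 and the glycosylation-blocking control 100, at or above a set limit in every replicate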;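 note: luciferase carries N-glycosylation sites so blocking glycosylation raises the light; 0% = median of neutral control wells and 100% = median of 100 nM tunicamycin wells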
# Numbers without * were called inactive; i = inactive; ? = inconclusive; . = no result given.
SMILES,T cell modulator,ALR H2O2 inh,N-glyco inh
Oc1ccc(Br)cc1C=Nc1ccc(Cl)cc1,782,-18,2
Nc1nc(CSc2ncn(-c3ccccc3)n2)cs1,706,98*,-6
N#C/C(=C(/O)c1ccc(Cl)c([N+](=O)[O-])c1)c1nc2ccccc2[nH]1,271,-3,1
CC1(C(=O)O)CCN1C(=O)c1ccccc1F (stereo not drawn),.,.,1
CN(C)c1ccc(C(=S)N2CCNCC2)cc1,259,99*,3
COc1ccc(C(=O)N/N=C/c2c[nH]c3ccccc23)cc1,194,12,0
COc1c(-c2ccc(O)c(O)c2)oc2cc(O)cc(O)c2c1=O,108,98*,18
O=C(CCc1ccccc1)NNC(=S)NCc1ccc(Cl)cc1,186,-4,-2
COc1ccccc1CNC(=O)CS(=O)Cc1nc(-c2ccccc2C)oc1C (stereo not drawn),879,99*,1
CCN(CC)S(=O)(=O)c1cc(NC(=O)CNc2cccc(S(=O)(=O)N3CCCC3)c2)ccc1C,116,-1,-2
Nc1ccc2nc(N)sc2c1,.,.,1
O=C(NCc1ccccc1CN1CCCC1)c1ccc(Cl)c(S(=O)(=O)N2CCCC2)c1,.,.,-7
COCCSc1ccccc1C(=O)N1CCc2ccccc2C1,779,3,2
COC(=O)Cn1c(=NC(=O)c2ccc(Cl)s2)sc2cc(C)ccc21,120,-3,-2
COc1ccc(CNC(=O)CSc2nnc(-c3ccc(NC(C)=O)cc3)n2C)cc1,915,-11,4
CC(C)n1c(-c2ccc(C(C)(C)C)cc2)n[nH]c1=S,312,82*,-2
Cc1cc(-c2n[nH]c(=S)n2Cc2ccco2)n(C)n1,296,-5,5
CSC1=NSC2=NC(=O)/C(=C\c3coc4ccccc4c3=O)C(=N)N12,451,97*,0
CC(=O)Nc1ccc(-c2csc(Nc3ccc(Cl)cn3)n2)cc1,244,.,1
O=C(Cc1cccc(F)c1)N1CCOCC1,.,.,0
O=S(=O)(c1ccc(NC(=S)N/N=C/c2ccc(O)c(O)c2)cc1)N1CCOCC1,175,99*,-1
CC(=O)Nc1ccc(-c2csc(NNC(=O)c3ccccc3)n2)cc1,162,100*,1
O=C(NC1CCN(Cc2ccccc2)CC1)c1cccc(S(=O)(=O)Nc2ccc(SC(F)F)cc2)c1,228,99*,-8
O=C(CSc1ccccc1C(=O)N1CCN(c2ccc([N+](=O)[O-])cc2)CC1)N1CCCC1,174,11,-2
Cc1csc(NC(=O)CSc2nsc(SCC(=O)Nc3nc(C)cs3)c2C#N)n1,509,71,-10
SMILES,T cell modulator,ALR H2O2 inh,N-glyco inh
CC(C)NC(=O)C1(C)CCCN1C(=O)c1ccc2c(c1)C(C)(C)CCC2(C)C (stereo not drawn),.,.,1
COc1ccc(N2CS(=O)CC2=O)cc1 (stereo not drawn),160,-15,3
NC(c1csc(Nc2ccc(C(=O)c3ccccc3)cc2)n1)C1CCCCC1 (stereo not drawn),.,.,-8
CC(=O)Nc1ccc(NC(=O)Cc2sc(-c3cccnc3)nc2-c2ccc(C)cc2)cc1,237,-7,0
O=C1c2ccccc2NC(c2ccccc2O)N1O (stereo not drawn),167,91*,4
O=C(CSc1ccccc1)NC1=NCCS1,202,-8,-1
CN(C)c1ccc(CNS(=O)(=O)c2csc(C(N)=O)c2)cc1,280,93*,0
CN(C)c1ccc(CN2CCCCCC2)cc1,i,23,0
CC1CCCCC1NC(=O)c1ccc(S(=O)(=O)N2CCN(C)CC2)cc1 (stereo not drawn),168,.,2
Cc1nc2sccn2c(=O)c1S(=O)(=O)NCC1CCN(Cc2ccccc2Cl)CC1,229,0,0
CC(C)N(C(=O)CSc1ccc(S(=O)(=O)N2CCCCC2)cn1)c1ccccc1,166,.,-4
Cc1nc(SCC(=O)Nc2nc3ccccc3s2)n[nH]1,392,-12,3
COc1ccc(CC(=O)N/N=C(\C)CC(=O)Nc2ccc3c(c2)OCCO3)cc1,185,.,-2
O=C(Nc1ccccc1N1CCCC1)c1ccccc1F,169,98*,1
Cc1nc2c3ccccc3nc(NNC(=O)CCC(=O)NCCN3CCN(c4ccccc4)CC3)n2n1,305,98*,-2
COc1ccc(NC2=C(C)C(=O)CC2)cc1,211,13,32*
Cc1cccc(NC(=O)c2nc[nH]c2C(=O)N2CCc3ccccc3C2)c1,102,-4,4
CC1(C)Cc2c(cnn2-c2ccc(F)cc2)C(NC(=O)c2cnccn2)C1 (stereo not drawn),450,.,-2
CCOC(=O)NC(=O)/C(C#N)=N/Nc1c(F)cccc1F,276,.,-1
CC1CN(CC(O)COCc2ccc3c(c2)OCO3)CC(C)O1 (stereo not drawn),526,-5,-2
Cc1ccc(NC2CCCN(C(=O)c3cc4ncccn4n3)C2)cc1C (stereo not drawn),407,83*,3
O=C(O)c1ccc(-n2c(O)c(C=C3N=c4ccccc4=N3)sc2=S)cc1,107,99*,-1
COc1cc(-c2nc(=S)[nH][nH]2)cc(OC)c1OC,98,99*,5
O=C(CSc1nccn(-c2cccc(F)c2)c1=O)Nc1ccc(Cl)cc1F,328,99*,0
c1ccc(SCc2cn3cccnc3n2)nc1,183,-1,-1
SMILES,T cell modulator,ALR H2O2 inh,N-glyco inh
Cc1ccccc1C(=O)NC1CCN(CC(=O)NCc2ccccc2)CC1,226,-2,-1
CCOC(=O)c1ccc(N2CCOCC2)c(NC(=O)c2c(-c3ccccc3)noc2C)c1,425,-6,18
Cc1cc(C(=O)NNC(=S)NCc2ccco2)nn1C,175,8,4
CC1CCN(CCCNC(=O)COc2cc(=O)n(C)c3ccccc23)CC1,997,-10,5
Cc1cccc2nc(-c3cccnc3)c(NCCC(C)C)n12,364,?,-2
CC(C)CCN1CCN(C2CCN(c3ccc4c(c3)OCO4)CC2)CC1CCO (stereo not drawn),185,99*,-2
CN(C)CCNC(=O)C(=O)NCC(c1ccc2c(c1)OCO2)N1CCN(c2ccc(F)cc2)CC1 (stereo not drawn),591,99*,-1
CC(Oc1ccc(Br)cc1)C(=O)NCCCN1CCCC1=O (stereo not drawn),472,-1,4
CCn1c2ccccc2c2cc(NC(=O)c3ccccc3-c3ccccc3C(=O)O)ccc21,49,98*,2
CCOC(=O)N1CCC(NC(=O)c2cc(-c3ccc(F)cc3)[nH]c2C)CC1,394,98*,-3
CCOc1ccc(S(=O)(=O)Nc2cccc(C)c2)c2cccnc12,147,-1,-2
CC(C)(C)OC(=O)N1CCCC(C(=O)Nc2ccc(C(=O)NCCc3ccccc3)cc2)C1 (stereo not drawn),.,.,-1
Cc1ccc(-n2[nH]c(C)c(C=Nc3ccc4[nH]c(=O)[nH]c4c3)c2=O)cc1,169,7,-2
